Screening data deposited in PubChem BioAssay by Broad Institute.
Shown are actives, neighbours in structure and some others; about 3.7% of the full set was active somewhere.
F508del corr: F508del CFTR correction, initial screen, CFBE line, single point. CFBE cells, YFP halide quenching; stimulated with forskolin plus potentiator P3; % fluorescence drop versus neutral controls. activity (quench increase), % at 7.58 µM. hit rate 0.36% among 350,000. AID 720511, 2013;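 active = mean added fluorescence quench of at least 8% versus neutral control, with both replicates also reaching 8%; inconclusive = only one of the mean or replicate conditions met; inactive = mean below 8% and not both replicates reaching 8%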;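 note: cells transiently co-express mutant CFTR-F508del with the halide-sensitive YFP; corrector assay measuring rescue of mutant channel to the surface after 24 h compound exposure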
ERAP1 inh: human ERAP1 aminopeptidase inhibitors, primary screen, biochemical, single point, plate reader | Endoplasmic reticulum aminopeptidase 1 (Homo sapiens), Q9NZ08 | recombinant ERAP1, Leu-AMC fluorescence, 60 min | inhibition, % at 10.7 µM | hit rate 0.15% among 340,000;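 active = mean replicate inhibition of at least 30%, or all replicates individually reaching that 30% level; inactive = mean below 30% and not every replicate reaching it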;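 note: 0% = neutral control wells and 100% = L-leucinethiol positive control wells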
FGF22 binding: binders of human FGF22 protein, primary screen, FGF22 synaptogenesis inhibitor project, biophysical, thermal shift, single point. Fibroblast growth factor 22 (Homo sapiens), Q9HCT0. recombinant FGF22 thermal shift, SYPRO orange fluorescence; percent of sucrose octasulfate shift, DMSO zero. activity (Tm shift, normalised), % at 9.99 µM. hit rate 1.5% among 340,000;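 active = mean Tm shift, scaled 0 neutral to 100 positive control, at about 1.3% or above, every replicate too, limit read from the data; inconclusive = no clear call, values can overlap the other calls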
E-selectin induc: E-selectin induction in HUVECs, primary screen, imaging, HUVEC, immunofluorescence imaging, single point; P16581; normalized: neutral wells 0, TNF-alpha wells 100; activation, % at 7.58 µM; hit rate 0.37% among 260,000;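 active = mean E-selectin-positive cell signal at least 10% of the positive control, reached in at least 60% of replicates, without over 20% cell loss; inconclusive = no rule given, readout overlaps actives, possibly toxicity-flagged; inactive = the rest, including those meeting only one limit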
Target sequence (P16581 whole entry, looked up): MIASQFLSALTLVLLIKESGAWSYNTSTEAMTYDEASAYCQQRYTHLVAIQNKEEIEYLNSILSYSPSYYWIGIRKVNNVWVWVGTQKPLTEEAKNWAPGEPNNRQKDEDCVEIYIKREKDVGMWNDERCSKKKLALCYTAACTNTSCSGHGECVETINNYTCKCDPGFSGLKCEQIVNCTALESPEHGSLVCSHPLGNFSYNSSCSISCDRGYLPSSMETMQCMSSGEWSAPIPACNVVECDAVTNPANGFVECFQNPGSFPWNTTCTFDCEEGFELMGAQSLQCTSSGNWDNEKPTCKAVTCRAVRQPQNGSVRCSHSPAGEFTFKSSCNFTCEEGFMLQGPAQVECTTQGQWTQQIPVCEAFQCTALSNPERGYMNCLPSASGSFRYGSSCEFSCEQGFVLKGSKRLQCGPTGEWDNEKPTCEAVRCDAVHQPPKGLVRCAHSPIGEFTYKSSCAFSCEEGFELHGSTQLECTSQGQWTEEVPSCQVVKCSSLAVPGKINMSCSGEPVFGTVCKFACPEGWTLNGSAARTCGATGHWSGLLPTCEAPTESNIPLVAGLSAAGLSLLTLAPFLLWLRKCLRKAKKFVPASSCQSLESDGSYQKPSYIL
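Material: HUVEC primary endothelial cells; Amount: 3,000 cells per well; Dosing: single concentration; Medium: EGM-2 growth medium on 0.1% gelatin-coated wells; Read-out basis: percent E-selectin-positive cells; Signal: immunofluorescence imaging; Control set: TNF-alpha, DMSO.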
DENV2 CPE rescue: inhibitors of DENV2 cytopathic effect, primary screen, cell-based, plate reader, single concentration; CPE inhibition, % at 9.99 µM; AID 651640, 2012; DENV2-infected cells, cytopathic effect rescue; hit rate 1.7% among 350,000; in the data active = CPE inhibition above about 20%, passing the limit was not always enough; inconclusive = no clear call, values can overlap the other calls; tested in BHK-21 cells;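 note: 0% = median of neutral control wells and 100% = median of positive control wells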
* marks the source's active call; other numbers are inactive results; ? = inconclusive; . = no result given; ! = repeats disagree.

SMILES	F508del corr	ERAP1 inh	FGF22 binding	E-selectin induc	DENV2 CPE rescue
O=C(CSc1nc2ccccc2c(=O)n1-c1ccccc1F)NC1CC1	.	-6	0	.	22*
COc1cc(/C=C/C(=O)O)cc(S(=O)(=O)NCCCC(=O)O)c1OC	0	0	43*	0	11
CCC(=O)N(C)C[C@H]1Oc2ncc(C#Cc3ccncc3)cc2C(=O)N([C@@H](C)CO)C[C@H]1C	-1	0	0	0	-4
C[C@H]1CN([C@@H](C)CO)C(=O)c2cccc(NC(=O)Nc3ccc4c(c3)OCO4)c2O[C@H]1CN(C)Cc1ccc(C(F)(F)F)cc1	0	0	0	1	1
Cc1noc(C)c1S(=O)(=O)N(C)C[C@H]1OCCCC[C@@H](C)Oc2ccc(NC(=O)NC(C)C)cc2C(=O)N([C@@H](C)CO)C[C@@H]1C	-2	29	0	.	-5
C[C@@H]1CN([C@@H](C)CO)C(=O)c2cc(C#CC(C)(C)O)cnc2O[C@H]1CN(C)Cc1cncnc1	3	-3	0	0	64*
CC(=O)N(CCCCl)C(C#N)c1ccccc1 (stereo unspecified)	2	0	44*	.	4
C[C@H](CO)N1C[C@H](C)[C@@H](CN(C)Cc2ccncc2)Oc2c(NS(=O)(=O)c3cccs3)cccc2C1=O	0	-5	0	-4	34*!
O=C(C[C@H]1C=C[C@@H](NC(=O)NC2CCCCC2)[C@@H](CO)O1)NCc1ccc(F)cc1	0	0	0	0	-4
CC(=O)Nc1cccc(OCCCNC(=O)c2ccc(C(C)(C)C)cc2)c1	-2	-4	0	.	31*
CC(C)NC(=O)N[C@H]1CC[C@H](CCNS(=O)(=O)c2ccc(Cl)cc2)O[C@@H]1CO	-1	-4	0	1	-1
C[C@H](CO)N1C[C@H](C)[C@H](CN(C)S(=O)(=O)c2cccs2)Oc2ccc(NC(=O)CCN3CCOCC3)cc2C1=O	1	1	0	-9	-6
COC1OC2COC(c3ccccc3)OC2C(OC(=O)c2ccccc2)C1OC(=O)c1ccccc1 (stereo unspecified)	1	-2	0	0	1
COc1ccc(NC(=O)CN(C)CCOc2ccc(Cl)cc2)cc1OC	4	-5	0	0	47*
Cc1c(/C=N/NC(=O)c2cccnc2)cc(C#N)n1C	-2	4	43*	4	-2
CCCC(=O)Nc1ccc2c(c1)C(=O)N(C)C[C@@H](OC)[C@H](C)CN(CC1CCOCC1)[C@@H](C)CO2	0	.	.	0	.
COc1ccc2c3c([nH]c2c1)[C@H](CO)N(C(=O)NC(C)C)CC31CN(C(=O)NC2CCCC2)C1	3	.	0	0	-10
CC(C)NC(=O)Nc1cccc2c1O[C@H](CN(C)Cc1ccc(C(=O)Nc3ccccc3N)cc1)[C@H](C)CN([C@@H](C)CO)C2=O	-3	2	0	-2	21*
COc1ccc(CN(C)C[C@@H]2Oc3ccc(NS(=O)(=O)c4c(C)noc4C)cc3CC(=O)N([C@@H](C)CO)C[C@H]2C)cc1	-4	-2	0	?	17
Cc1noc(C)c1NC(=O)Nc1ccc2c(c1)C(=O)N([C@@H](C)CO)C[C@@H](C)[C@H](CN(C)C(=O)Nc1c(C)noc1C)OCCCC[C@@H](C)O2	1	-5	0	0	30*
C[C@@H]1CN([C@H](C)CO)C(=O)c2cc(NS(C)(=O)=O)ccc2O[C@@H]1CN(C)C(=O)Nc1ccccc1	-1	2	0	82*	-3
CO[C@H]1CN(C)C(=O)c2cc(NS(C)(=O)=O)ccc2OC[C@H](C)N(Cc2ccccn2)C[C@H]1C	-1	.	.	0	.
COc1ccc2[nH]c(C)c(CCNC(=S)Nc3ccccc3OC)c2c1	2	-4	43*	0	2
CCOc1cc(C(=S)N2CCOCC2)ccc1OS(=O)(=O)c1ccc(C)cc1	3	1	0	1	-4
COc1ccccc1CNCc1ccc2c(c1)OCO2	-1	2	0	1	-7
SMILES	F508del corr	ERAP1 inh	FGF22 binding	E-selectin induc	DENV2 CPE rescue
C[C@H](CO)N1C[C@H](C)[C@@H](CN(C)Cc2ccc3c(c2)OCO3)Oc2ccc(NC(=O)CCCCCC(=O)Nc3ccccc3N)cc2C1=O	-5	-2	0	.	28*
OCCC1CN(Cc2nc3c(s2)CCCC3)CCN1CCc1ccccc1 (stereo unspecified)	3	-6	44*	.	7
Cc1ccc(-c2ccc3c(c2)O[C@H](CN(C)Cc2ccccn2)[C@@H](C)CN([C@H](C)CO)S3(=O)=O)cc1	16*	-3	0	0	-1
C[C@H]1CN([C@@H](C)CO)C(=O)Cc2cc(NC(=O)C3CC3)ccc2O[C@@H]1CN(C)Cc1ccncc1	-4	-2	0	0	-6
CN1C(=O)c2cc(NC(=O)c3ccccc3)ccc2OC[C@H]2O[C@@H](CC(=O)NC3CCCC3)CC[C@H]21	0	1	0	0	?
CS(=O)(=O)N1[C@@H](CO)[C@@H](c2ccccc2)C12CN(Cc1cc(F)ccc1F)C2	-2	3	0	0	40*
Cc1noc(C)c1NC(=O)Nc1cccc2c1O[C@@H](CN(C)C(=O)Nc1ccc(F)cc1)[C@H](C)CN([C@@H](C)CO)C2=O	0	.	.	0	.
C[C@H](CO)N1C[C@H](C)[C@H](CN(C)C(=O)NC2CCCCC2)Oc2ccc(NS(=O)(=O)c3ccccc3)cc2C1=O	3	2	0	63*	-4
CCC(=O)N1[C@H](CO)[C@@H](c2ccc(-c3cccc(F)c3)cc2)[C@@H]1CN(C)C(C)=O	-2	-2	1	0	34*
CCOC(=O)[C@]12CCCC=C1N(CCC1=CCCCC1)C(=O)[C@H](CC(=O)NCc1cccc(C(F)(F)F)c1)C2	-1	0	0	0	14
C[C@@H]1CN([C@H](C)CO)C(=O)Cc2cc(NC(=O)CCN3CCOCC3)ccc2O[C@@H]1CN(C)S(=O)(=O)c1cn(C)cn1	0	0	0	-8	22*
CCOc1ccccc1OCC(=O)NCCc1ccc(S(N)(=O)=O)cc1	-3	2	43*	0	-3
C[C@@H]1CN([C@@H](C)CO)C(=O)c2cc(C#Cc3ccncc3)cnc2O[C@H]1CN(C)CC1CCCC1	0	1	0	0	-10
CCOc1ccc2[nH]c(C(=O)N/N=C/c3ccc(OC)cc3)cc2c1	18*	1	0	.	-10
O=S(=O)(c1ccccc1)N1CCN=C1SCc1ccccc1	.	6	0	.	4
O=C(COC(=O)C1CC(=O)N(Cc2ccco2)C1)Nc1ccc(F)cc1F (stereo unspecified)	-3	-1	0	-2	74*
C[C@@H]1CN([C@H](C)CO)C(=O)Cc2cc(NC(=O)c3ccncc3)ccc2O[C@H]1CN(C)C(=O)Nc1ccc(C(F)(F)F)cc1	7	1	0	20	23*
COc1ccc(NS(=O)(=O)c2cc(NC(=O)c3cc(=O)c4ccccc4o3)ccc2OC)cc1	-3	1	43*	0	2
